ChEMBL document CHEMBL1125363, “Novel piperidine sigma receptor ligands as potential antipsychotic drugs” (J Med Chem, 1992)

Columns and labels:
[1] = molecular target: T1, Serotonin 2 (5-HT2) receptor (Mus musculus, UniProt Q02152+P34968+P35363); assay: The compound was tested in vitro for its binding affinity towards 5-hydroxytryptamine 2 receptor; assay type: protein assay
D(2) dopamine receptor [2] = molecular target: T2, D(2) dopamine receptor (Mus musculus, UniProt P61168); assay: The compound was tested in vitro for its binding affinity towards Dopamine receptor D2
[3] = molecular target: Sigma non-opioid intracellular receptor 1 (Mus musculus, UniProt O55242); assay: In vitro binding affinity for the mouse sigma opioid receptor
Mus musculus [4] = species: Mus musculus; assay: Oral potency tested by using anti-mescaline test; assay type: functional
How it was run: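 Mice; mescaline was given to evoke hallucinogen-type behaviour, and the test compound was dosed orally to antagonise it. Potency is the ED50 in mg/kg po. Some ED50s are the average of three measurements.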

[5] = molecular target: T1, Serotonin 2 (5-HT2) receptor; assay: In vitro binding affinity for serotonin 5-hydroxytryptamine (5-HT) 2 receptors; assay type: protein assay
D(2) dopamine receptor [6] = molecular target: T2, D(2) dopamine receptor; assay: In vitro binding affinity towards dopamine receptor D2
Mus musculus [7] = species: Mus musculus; assay: Oral potency tested using apomorphine induced climbing test; assay type: functional
Mus musculus [8] = species: Mus musculus; assay: (§1) Oral potency by using Anti aggression test; assay type: functional
How it was run: (§2)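 Mice were held in prolonged isolation, then exposed to intruders. The aggressive response was scored after oral dosing of the test compound. Potency is the ED50 in mg/kg po.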

D(1A) dopamine receptor = D(1A) dopamine receptor (Mus musculus, UniProt Q61616); assay: The compound was tested in vitro for its binding affinity towards dopamine receptor D1
Rattus norvegicus [9] = species: Rattus norvegicus; assay: Oral potency tested using 5HTP induced head twitch test; assay type: functional
Rattus norvegicus [10] = species: Rattus norvegicus; assay: The compound was tested for blocking the rotation induced by (+)-SKF 10047 in brain-lesioned rats.; assay type: functional
How it was run: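 Rats with brain lesions were challenged with (+)-SKF 10047 to induce rotation. The test compound was given orally to block rotation. Reported as the ED50 in mg/kg po.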

[11] = as §1; assay type: functional; how it was run: as §2
Mus musculus [12] = species: Mus musculus; assay: Oral potency by using Anti aggression test

T2 sequence (P61168 whole entry): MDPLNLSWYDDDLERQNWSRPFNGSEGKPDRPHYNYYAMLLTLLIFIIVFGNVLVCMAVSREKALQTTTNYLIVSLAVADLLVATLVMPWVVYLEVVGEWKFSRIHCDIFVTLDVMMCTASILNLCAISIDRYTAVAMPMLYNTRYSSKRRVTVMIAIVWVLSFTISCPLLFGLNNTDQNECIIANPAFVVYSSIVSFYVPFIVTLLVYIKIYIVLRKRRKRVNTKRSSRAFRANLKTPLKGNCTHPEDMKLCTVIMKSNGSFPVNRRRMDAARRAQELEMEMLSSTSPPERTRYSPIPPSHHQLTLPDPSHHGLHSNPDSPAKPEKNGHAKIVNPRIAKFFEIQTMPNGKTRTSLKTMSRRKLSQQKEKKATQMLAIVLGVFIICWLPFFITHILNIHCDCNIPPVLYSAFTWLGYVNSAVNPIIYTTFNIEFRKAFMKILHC
Chain of Sigma non-opioid intracellular receptor 1 (O55242 whole entry): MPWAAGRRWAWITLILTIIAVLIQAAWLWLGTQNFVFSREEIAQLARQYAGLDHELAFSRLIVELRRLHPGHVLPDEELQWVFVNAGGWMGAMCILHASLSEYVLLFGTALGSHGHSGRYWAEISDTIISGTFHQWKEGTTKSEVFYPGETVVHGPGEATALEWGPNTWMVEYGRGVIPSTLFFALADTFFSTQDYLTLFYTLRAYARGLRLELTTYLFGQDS
Chain of D(1A) dopamine receptor (Q61616 whole entry): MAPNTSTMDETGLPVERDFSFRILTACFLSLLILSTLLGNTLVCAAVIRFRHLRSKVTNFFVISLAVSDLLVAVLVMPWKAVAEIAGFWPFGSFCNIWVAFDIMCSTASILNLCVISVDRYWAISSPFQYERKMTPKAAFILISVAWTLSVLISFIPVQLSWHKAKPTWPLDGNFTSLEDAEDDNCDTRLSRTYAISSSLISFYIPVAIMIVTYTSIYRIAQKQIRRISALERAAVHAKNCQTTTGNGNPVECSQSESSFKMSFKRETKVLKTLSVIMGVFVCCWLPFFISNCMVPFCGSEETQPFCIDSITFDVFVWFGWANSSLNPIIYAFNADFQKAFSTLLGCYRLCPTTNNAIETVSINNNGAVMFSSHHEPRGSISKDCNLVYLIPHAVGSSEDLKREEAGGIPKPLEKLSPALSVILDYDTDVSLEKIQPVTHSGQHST

SMILES | Ki [1] [nM] | IC50 (D(2) dopamine receptor [2]) [nM] | Ki [3] [nM] | Ki [5] [nM] | IC50 (D(2) dopamine receptor [6]) [µM] | Ki (D(1A) dopamine receptor) [µM] | ED50 (Mus musculus [4]) [mg/kg] | ED50 (Mus musculus [7]) [mg/kg] | ED50 (Mus musculus [8]) [mg/kg] | ED50 (Rattus norvegicus [9]) [mg/kg] | ED50 (Rattus norvegicus [10]) [mg/kg] | ED50 [11] [mg/kg] | ED50 (Mus musculus [12]) [mg/kg]
CC(C)(C)c1ccc(OCC2CCN(CC3CC3)CC2)cc1 | – | – | 14 | > 1000 | 3.15 | – | < 30 | > 30 | > 30 | – | – | – | –
N#Cc1ccc(C(=O)CC2CCN(CC3CC3)CC2)cc1.O=C(O)/C=C/C(=O)O | – | – | 11 | > 10000 | > 10 | > 10 | 0.8 | > 90 | – | 22.3 | 5.3 | 0.44 | –
Br.O=C(CC1CCN(CC2CC2)CC1)c1ccc(F)cc1 | – | – | 10 | 15 | – | – | 0.35 | 15 | – | 1.8 | 2.4 | – | 1.9

Stronger by Ki [3], values ahead:

Ki [1] [nM] | IC50 (D(2) dopamine receptor [2]) [nM] | Ki [3] [nM] | Ki [5] [nM] | IC50 (D(2) dopamine receptor [6]) [µM] | Ki (D(1A) dopamine receptor) [µM] | SMILES | ED50 (Mus musculus [4]) [mg/kg] | ED50 (Mus musculus [7]) [mg/kg] | ED50 (Mus musculus [8]) [mg/kg] | ED50 (Rattus norvegicus [9]) [mg/kg] | ED50 (Rattus norvegicus [10]) [mg/kg] | ED50 [11] [mg/kg] | ED50 (Mus musculus [12]) [mg/kg]
53 | 1700 | 5 | – | – | – | Fc1ccc(SCC2CCN(CCC3CC3)CC2)cc1 | > 10 | – | – | – | – | – | –
– | – | 1 | 20 | 1.55 | – | O.O=C(CC1CCN(Cc2ccccc2)CC1)c1ccc(F)cc1.O=C(O)/C=C\C(=O)O | 4.8 | 18 | 8.6 | 2.8 | – | – | –
